Results from PubChem BioAssay.
Active and inactive are the calls of the source.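 How the source made its calls, unless noted: active means viability at or below 10% of carrier control in both of two separate runs; inconclusive means viability at or below 10% in only one of the two runs; inactive means the rest.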

Assays:
[1] = SK-BR-3 cell growth inhibitors, pilot screen, 24 h, human (AID 572); settings: SK-BR-3 viability, CellTiter-Glo luminescence, at 10 µM, stronger effect = lower value;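 further: compound exposure lasted between 18 and 24 h rather than exactly 24 h; 100% = carrier-treated control wells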
[2] = HUVEC growth inhibition – cell-based, human, primary screen (AID 575;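 active means viability at or below 30% in both replicate assays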;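 further: 100% = median of untreated cell wells with 0.1% DMSO on each plate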); settings: HUVEC proliferation, CellTiter-Glo luminescence, 72 h; at 10 µM; stronger effect = lower value
Method in brief: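 Test system: primary human umbilical vein endothelial cells. Quantity: 1250 cells/well. Compound: single 10 µM dose, 0.1% DMSO, from 5x medium stock. Timing: 72 h treatment at 37 °C. Detection: ATP-based CellTiter-Glo luminescent read. Benchmarks: vehicle and MePR control wells. Format: 384-well plates coated with collagen.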

[3] = growth inhibitors of H69AR lung tumor, primary screen, human, duplicate replicates (AID 580;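 active means viability at or under a set limit in both replicates, limit being median viability minus 3 SD, cut at about 48% in these data, passing the limit was not always enough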;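 further: 100% = mean luminescence of untreated wells and 0% = no signal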); settings: H69AR lung tumor cells viability, ATP luminescence, 72 h; at 10 µM; stronger effect = lower value
[4] = reversal of MRP1-mediated doxorubicin resistance, pilot screen, H69AR cells, doxorubicin co-treatment (AID 601;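 active means viability loss from added drug above about 55%, and viability with drug at most 40%, in both replicates, limit read from the data, passing the limit was not always enough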); settings: CellTiter-Glo, 72 h, at 10 µM; for differential viability (reversal): stronger effect = higher value
[5] = 384-well plate pilot, post-Golgi transport modulator project, inhibition of yeast transport mutant growth (AID 636; in the data active means inhibition above about 31%); settings: absorbance 615 nm, about 18 h, stronger effect = higher value
[6] = growth suppression of yeast trafficking mutant, preliminary HTS, modulators of trafficking downstream of Golgi apparatus project, 1536-format plate, OD 615 nm (AID 637; in the data active means inhibition above about 30%); settings: yeast transport mutant growth, absorbance 615 nm, 18 h; stronger effect = higher value
[7] = H69AR cells + 2 uM doxorubicin, measured here: viability with 2 uM doxorubicin, stronger effect = lower value
[8] = H69AR cells, compound alone cytotoxicity

## CC(=O)Oc1ccc(C(c2ccc(OC(C)=O)cc2)c2ccccn2)cc1
[1]
  viability: 91% (inactive)
[2]
  viability: 79% (inactive)
[3]
  viability: 94.9% (inactive)
[4]; H69AR cells + 2 uM doxorubicin
  differential viability (reversal): -0.25% (inactive)
[4]; [7]
  viability: 95.2%
[4]; [8]
  viability: 94.9%
[5]
  inhibition: -0.52% (inactive)
[6]
  inhibition: 0.83% (inactive)

## COC(=O)c1cccc(NC(=O)CN2CCN(Cc3ccccc3)CC2)c1
[1]
  viability: 56% (inactive)
[2]
  viability: 105% (inactive)
[3]
  viability: 90.5% (inactive)
[4]; H69AR cells + 2 uM doxorubicin
  differential viability (reversal): -2.89% (inactive)
[4]; [7]
  viability: 93.4%
[4]; [8]
  viability: 90.5%
[5]
  inhibition: -5.34% (inactive)
[6]
  inhibition: -0.36% (inactive)

## COc1cc(C2c3c(oc4c(C)cc(C)cc4c3=O)C(=O)N2Cc2cccnc2)ccc1O (centres undefined)
[1]
  viability: 78% (inactive)
[2]
  viability: 69.1% (inactive)
[3]
  viability: 80.2% (inactive)
[4]; H69AR cells + 2 uM doxorubicin
  differential viability (reversal): 2.59% (inactive)
[4]; [7]
  viability: 77.6%
[4]; [8]
  viability: 80.2%
[5]
  inhibition: 0.13% (inactive)
[6]
  inhibition: 2.42% (inactive)

## CCN(CC)C(=O)C1CCN(CC2CC=CCC2)CC1 (centres undefined)
[1]
  viability: 97% (inactive)
[2]
  viability: 109% (inactive)
[3]
  viability: 94.8% (inactive)
[4]; H69AR cells + 2 uM doxorubicin
  differential viability (reversal): -3.97% (inactive)
[4]; [7]
  viability: 98.7%
[4]; [8]
  viability: 94.8%
[5]
  inhibition: -2.93% (inactive)
[6]
  inhibition: -2.91% (inactive)

## CCOC(=O)c1[nH]c2ccc(C)cc2c1NC(=O)CN1CCCCC1
[1]
  viability: 107% (inactive)
[2]
  viability: 106% (inactive)
[3]
  viability: 87.8% (inactive)
[4]; H69AR cells + 2 uM doxorubicin
  differential viability (reversal): 0.72% (inactive)
[4]; [7]
  viability: 87.1%
[4]; [8]
  viability: 87.8%
[5]
  inhibition: -5.73% (inactive)
[6]
  inhibition: -3.09% (inactive)

## COc1ccccc1-n1cnc2cc(NS(=O)(=O)c3ccccc3)ccc21
[1]
  viability: 62% (inactive)
[2]
  viability: 101% (inactive)
[3]
  viability: 87.1% (inactive)
[4]; H69AR cells + 2 uM doxorubicin
  differential viability (reversal): -0.69% (inactive)
[4]; [7]
  viability: 87.8%
[4]; [8]
  viability: 87.1%
[5]
  inhibition: -3.15% (inactive)
[6]
  inhibition: -6.55% (inactive)

## O=C(O)CCn1c(=O)c2ccccc2c2ccccc2c1=O
[1]
  viability: 87% (inactive)
[2]
  viability: 109% (inactive)
[3]
  viability: 100% (inactive)
[4]; H69AR cells + 2 uM doxorubicin
  differential viability (reversal): 5.16% (inactive)
[4]; [7]
  viability: 94.8%
[4]; [8]
  viability: 100%
[5]
  inhibition: 0.14% (inactive)
[6]
  inhibition: -8.06% (inactive)

## Cc1ccc(S(=O)(=O)N2CCN(C(=O)c3cc(=O)[nH]c4ccccc34)CC2)c(C)c1
[1]
  viability: 66% (inactive)
[2]
  viability: 82.8% (inactive)
[3]
  viability: 83.3% (inactive)
[4]; H69AR cells + 2 uM doxorubicin
  differential viability (reversal): 3.45% (inactive)
[4]; [7]
  viability: 79.8%
[4]; [8]
  viability: 83.3%
[5]
  inhibition: -9.04% (inactive)
[6]
  inhibition: 2.74% (inactive)

## COc1ccc(CCNC(=O)CCN2C(=O)C3CC=CCC3C2=O)cc1OC (centres undefined)
[1]
  viability: 103% (inactive)
[2]
  viability: 91.9% (inactive)
[3]
  viability: 105% (inactive)
[4]; H69AR cells + 2 uM doxorubicin
  differential viability (reversal): 12% (inactive)
[4]; [7]
  viability: 92.8%
[4]; [8]
  viability: 105%
[5]
  inhibition: -2.08% (inactive)
[6]
  inhibition: -1.97% (inactive)

## CCOc1ccc(-c2cc(C(=O)N3CCN(c4ccccn4)CC3)c3ccccc3n2)cc1
[1]
  viability: 127% (inactive)
[2]
  viability: 43.5% (inactive)
[3]
  viability: 12.5% (active)
[4]; H69AR cells + 2 uM doxorubicin
  differential viability (reversal): -66.7% (inactive)
[4]; [7]
  viability: 79.2%
[4]; [8]
  viability: 12.5%
[5]
  inhibition: 0.13% (inactive)
[6]
  inhibition: -0.49% (inactive)

## O=C(c1ccccc1)c1ccc(N2CCNCC2)cc1
[1]
  viability: 129% (inactive)
[2]
  viability: 96.4% (inactive)
[3]
  viability: 84.5% (inactive)
[4]; H69AR cells + 2 uM doxorubicin
  differential viability (reversal): -5.36% (inactive)
[4]; [7]
  viability: 89.9%
[4]; [8]
  viability: 84.5%
[5]
  inhibition: -2.05% (inactive)
[6]
  inhibition: 6.91% (inactive)

## CS(=O)(=O)N(CC(=O)N1CCCCCC1)c1ccc(Br)cc1
[1]
  viability: 86% (inactive)
[2]
  viability: 96.5% (inactive)
[3]
  viability: 97.9% (inactive)
[4]; H69AR cells + 2 uM doxorubicin
  differential viability (reversal): 17.2% (inactive)
[4]; [7]
  viability: 80.6%
[4]; [8]
  viability: 97.9%
[5]
  inhibition: -7.47% (inactive)
[6]
  inhibition: -10% (inactive)

## O=C(O)c1cc(-c2ccccc2)nc2ccccc12
[1]
  viability: 91% (inactive)
[2]
  viability: 92.7% (inactive)
[3]
  viability: 76.7% (inactive)
[4]; H69AR cells + 2 uM doxorubicin
  differential viability (reversal): 2.04% (inactive)
[4]; [7]
  viability: 74.6%
[4]; [8]
  viability: 76.7%
[5]
  inhibition: 2.99% (inactive)
[6]
  inhibition: 4.83% (inactive)

## COc1cc2c(cc1OC)C(/C(C#N)=N\O)=NC(C)(C)C2
[1]
  viability: 86% (inactive)
[2]
  viability: 107% (inactive)
[3]
  viability: 100% (inactive)
[4]; H69AR cells + 2 uM doxorubicin
  differential viability (reversal): 8.75% (inactive)
[4]; [7]
  viability: 91.6%
[4]; [8]
  viability: 100%
[5]
  inhibition: -8.77% (inactive)
[6]
  inhibition: 2% (inactive)

## CC(C)NC(=O)Nc1cccs1
[1]
  viability: 115% (inactive)
[2]
  viability: 99.5% (inactive)
[3]
  viability: 92.1% (inactive)
[4]; H69AR cells + 2 uM doxorubicin
  differential viability (reversal): -3.51% (inactive)
[4]; [7]
  viability: 95.6%
[4]; [8]
  viability: 92.1%
[5]
  inhibition: 2.47% (inactive)
[6]
  inhibition: -0.82% (inactive)

## CC1(C)S[C@@H]2[C@H](NC(=O)C(C(=O)O)c3ccccc3)C(=O)N2[C@H]1C(=O)O (some centres undefined)
[1]
  viability: 87% (inactive)
[2]
  viability: 73.9% (inactive)
[3]
  viability: 107% (inactive)
[4]; H69AR cells + 2 uM doxorubicin
  differential viability (reversal): 3.92% (inactive)
[4]; [7]
  viability: 103%
[4]; [8]
  viability: 107%
[5]
  inhibition: -1.43% (inactive)
[6]
  inhibition: -2.67% (inactive)

## NC(N)=Nc1nc(CSCC/C(N)=N/S(N)(=O)=O)cs1
[1]
  viability: 89% (inactive)
[2]
  viability: 98.5% (inactive)
[3]
  viability: 95.8% (inactive)
[4]; H69AR cells + 2 uM doxorubicin
  differential viability (reversal): -8.47% (inactive)
[4]; [7]
  viability: 104%
[4]; [8]
  viability: 95.8%
[5]
  inhibition: 3.9% (inactive)
[6]
  inhibition: 5.33% (inactive)

## CS(=O)(=O)N(Cc1ccccc1)c1ccc(C(=O)N2CCOCC2)cc1
[1]
  viability: 95% (inactive)
[2]
  viability: 105% (inactive)
[3]
  viability: 97.7% (inactive)
[4]; H69AR cells + 2 uM doxorubicin
  differential viability (reversal): 6.74% (inactive)
[4]; [7]
  viability: 91%
[4]; [8]
  viability: 97.7%
[5]
  inhibition: -2.86% (inactive)
[6]
  inhibition: -5.57% (inactive)
